≈ marks a conversion by molar mass, not a printed value.
Key:
[1] = Selectivity index, ratio of CC50 for MDBK cells to EC50 for BVDV NADL infected in MDBK cells assessed as inhibition of viral RNA synthesis
[2] = system: Bovine viral diarrhea virus 1-NADL; test: Selectivity ratio of EC50 for BPIP-resistant BVDV NADL to EC50 for wild type BVDV NADL; format: functional
Hepatitis C virus = test: Antiviral activity against HCV genotype 1b infected in Huh5-2 cells assessed as inhibition of viral replication after 4 days by luciferase reporter gene assay; format: functional, organism-based, Hepacivirus hominis, Huh-5-2; conditions: Hepatitis C virus, genotype 1b, Huh-5-2, 96 h
How it was run: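 Huh 5-2 cells carrying the HCV subgenomic luciferase replicon were seeded at 5 × 10³/well with compound and incubated 4 days at 37 °C. Medium was removed and luciferase activity quantified. EC50 is the minimum concentration reducing replicon-driven luciferase signal by 50%.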

[3] = Antiviral activity against BPIP-resistant BVDV NADL assessed as inhibition of viral replication; format: functional, Bovine viral diarrhea virus 1-NADL
How it was run: (§1)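 MDBK cells were seeded at 5 × 10³/well in MEM-FCS and held 24 h at 37 °C in 5% CO₂. Medium was replaced with 5-fold serial compound dilutions, then BVDV NADL (drug-selected resistant variant) at MOI 2. CPE was read by the MTS method at OD 490 nm, and % CPE was calculated. EC50 is the concentration giving 50% protection from virus-induced CPE, by linear interpolation.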

[4] = Antiviral activity against BVDV NADL infected in MDBK cells assessed as inhibition of progeny infectious viral particle production; format: functional, cell-based, Bovine viral diarrhea virus 1-NADL; conditions: Bovine viral diarrhea virus isolates and strains
[5] = system: Bovine viral diarrhea virus 1-NADL; test: Selectivity ratio of EC50 for LZ37-resistant BVDV NADL to EC50 for AG110-resistant BVDV NADL; format: functional
[6] = Selectivity index, ratio of CC50 for Huh5-2 cells to EC50 for HCV genotype 1b infected in Huh5-2 cells; parameters: species or system Huh-5-2
How it was run: (§2)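 Selectivity index is the ratio of CC50 from the 3-day MTS/PMS proliferation assay to EC50 in the same cell line. For Huh 5-2 the EC50 is from the luciferase replicon assay; for MDBK it is from the MTS CPE assay.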

[7] = Antiviral activity against AG110-resistant BVDV NADL assessed as inhibition of viral replication; format: functional, Bovine viral diarrhea virus 1-NADL; how it was run: as §1
[8] = Antiviral activity against LZ37-resistant BVDV NADL assessed as inhibition of viral replication; format: functional, Bovine viral diarrhea virus 1-NADL; how it was run: as §1
[9] = system: Bovine viral diarrhea virus 1-NADL; test: Selectivity ratio of EC50 for AG110-resistant BVDV NADL to EC50 for wild type BVDV NADL; format: functional
[10] = (§3) Antiviral activity against BVDV NADL infected in MDBK cells assessed as inhibition of virus-induced cytopathic effect formation after 5 days by MTS assay; format: functional, cell-based, Bovine viral diarrhea virus 1-NADL; conditions: Bovine viral diarrhea virus isolates and strains, 120 h
How it was run: (§4)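 MDBK cells were seeded at 5 × 10³/well in MEM-FCS and held 24 h at 37 °C, 5% CO₂. Medium was replaced with 5-fold serial compound dilutions, then BVDV inoculum was added at MOI 2. CPE was read by MTS as OD at 490 nm. EC50 is the concentration giving 50% protection against virus-induced CPE, by linear interpolation.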

MDBK = test: as §3; format: functional, cell-based; conditions: Bovine viral diarrhea virus 1-NADL; how it was run: as §4
[11] = Cytotoxicity against human Huh5-2 cells assessed as growth inhibition after 3 days by MTS assay; format: cell-based, Huh-5-2
How it was run: (§5)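 MDBK or Huh 5-2 cells were seeded at 5 × 10³/well in MEM-FCS, with serial compound dilutions added 24 h later. Cells proliferated 3 days at 37 °C, then metabolic activity was read by MTS/PMS. CC50 is the concentration inhibiting proliferation of exponentially growing cells by 50%, by linear interpolation.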

[12] = system: Bovine viral diarrhea virus 1-NADL; test: Selectivity ratio of EC50 for LZ37-resistant BVDV NADL to EC50 for wild type BVDV NADL; format: functional
[13] = Cytotoxicity against MDBK cells assessed as growth inhibition after 3 days by MTS assay; format: cell-based, Bos taurus; conditions: cattle; how it was run: as §5
[14] = Antiviral activity against BVDV NADL infected in MDBK cells assessed as inhibition of viral RNA synthesis by RT-qPCR analysis; format: functional, cell-based, Bovine viral diarrhea virus 1-NADL; conditions: Bovine viral diarrhea virus isolates and strains
[15] = Selectivity ratio of EC50 for BVDV NADL infected in MDBK cells assessed as inhibition of progeny infectious viral particle production to EC50 for BVDV NADL infected in MDBK cells assessed as inhibition of viral RNA synthesis; format: functional, Bovine viral diarrhea virus 1-NADL
[16] = Selectivity index, ratio of CC50 for MDBK cells to EC50 for BVDV NADL infected in MDBK cells; how it was run: as §2
[17] = Selectivity index, ratio of CC50 for MDBK cells to EC50 for BVDV NADL infected in MDBK cells assessed as inhibition of progeny infectious viral particle production

For `Fc1ccc(-c2nc3ccc(Sc4ccccc4)cn3c2-c2cccc(-c3ccccc3)c2)cc1`, the Ratio CC50/EC50 [1] was 37, the Ratio EC50 [2] was 1.5 and the EC50 (Hepatitis C virus) was greater than 106 µg/mL. For the same molecule, the EC50 [3] was 6 µg/mL (≈ 12.7 µM), the EC50 [4] was 8 µg/mL (≈ 16.9 µM) and the Ratio EC50 [5] was 2. For the same molecule, the “Ratio CC50/EC50” value [6] was greater than 1, the EC50 [7] was 3.9 µg/mL (≈ 8.25 µM) and the EC50 [8] was 8.8 µg/mL (≈ 18.6 µM). For the same molecule, the Ratio EC50 [9] was 0.9, the EC50 [10] was 2 µg/mL (≈ 4.23 µM) and the inhibition (MDBK) was “Dose-dependent effect”. For the same molecule, the CC50 at 72 h [11] was greater than 106 µg/mL, the Ratio EC50 [12] was 2.2 and the CC50 at 72 h [13] was greater than 100 µg/mL. The EC50 [14] was 2.7 µg/mL (≈ 5.71 µM), the “Ratio EC50” value [15] was 2 and the “Ratio CC50/EC50” value [16] was greater than 50. The “Ratio CC50/EC50” value [17] was 19.

With `Fc1ccc(-c2nc3ccccn3c2-c2cccc(-c3ccc(Cl)cc3)c2)cc1` the EC50 (Hepatitis C virus) was 5.9 µg/mL (≈ 14.8 µM), the “Ratio CC50/EC50” value [6] was 9.7 and the EC50 [10] was 3 µg/mL (≈ 7.52 µM). The CC50 at 72 h [11] was 57.5 µg/mL (≈ 144 µM), the CC50 at 72 h [13] was 12.7 µg/mL (≈ 31.8 µM) and the “Ratio CC50/EC50” value [16] was 4.3.

In the case of `COc1ccccc1-c1cccc(-c2c(-c3ccc(F)cc3)nc3ccccn23)c1`, the EC50 (Hepatitis C virus) is reported as 10.7 µg/mL (≈ 27.1 µM), the “Ratio CC50/EC50” value [6] is reported as 2.8 and the EC50 [10] is reported as 2.7 µg/mL (≈ 6.84 µM). For the same molecule, the CC50 at 72 h [11] was 29.7 µg/mL (≈ 75.3 µM), the CC50 at 72 h [13] was 8.5 µg/mL (≈ 21.5 µM) and the “Ratio CC50/EC50” value [16] was 3.2.

For `Fc1ccc(-c2nc3ccc(N4CCOCC4)cn3c2-c2cccc(-c3ccccc3)c2)cc1`, the EC50 (Hepatitis C virus) was 6.7 µg/mL (≈ 14.9 µM), the “Ratio CC50/EC50” value [6] was 1.7 and the EC50 [10] was greater than 50 µg/mL. For the same molecule, the CC50 at 72 h [11] was 11.1 µg/mL (≈ 24.7 µM), the CC50 at 72 h [13] was greater than 50 µg/mL and the “Ratio CC50/EC50” value [16] was greater than 1.

For `COc1cccc(-c2cccc(-c3c(-c4ccc(F)cc4)nc4ccccn34)c2)c1`, the EC50 (Hepatitis C virus) was 4.3 µg/mL (≈ 10.9 µM), the “Ratio CC50/EC50” value [6] was 11.8 and the EC50 [10] was 3.1 µg/mL (≈ 7.86 µM). For the same molecule, the CC50 at 72 h [11] was 50.2 µg/mL (≈ 127 µM), the CC50 at 72 h [13] was 11.5 µg/mL (≈ 29.2 µM) and the “Ratio CC50/EC50” value [16] was 3.7.

For `Fc1ccc(-c2nc3ccc(N4CCOCC4)cn3c2-c2ccc(-c3ccccc3)cc2)cc1`, the EC50 (Hepatitis C virus) was 6.7 µg/mL (≈ 14.9 µM), the “Ratio CC50/EC50” value [6] was 2.3 and the EC50 [10] was greater than 50 µg/mL. The CC50 at 72 h [11] was 15.6 µg/mL (≈ 34.7 µM), the CC50 at 72 h [13] was greater than 50 µg/mL and the “Ratio CC50/EC50” value [16] was greater than 1.

In the case of `COc1ccccc1-c1nc2ccc(-c3ccsc3)cn2c1-c1cccc(-c2ccccc2)c1`, the EC50 (Hepatitis C virus) is reported as 17.5 µg/mL (≈ 38.2 µM), the “Ratio CC50/EC50” value [6] is reported as 3.3 and the EC50 [10] is reported as 68.6 µg/mL (≈ 150 µM). The CC50 at 72 h [11] was 56.8 µg/mL (≈ 124 µM), the CC50 at 72 h [13] was greater than 100 µg/mL and the “Ratio CC50/EC50” value [16] was greater than 1.5.

For `Fc1ccc(-c2nc3ccc(-c4ccsc4)nn3c2-c2cccc(-c3ccccc3)c2)cc1`, the EC50 (Hepatitis C virus) was 11.2 µg/mL (≈ 25 µM), the “Ratio CC50/EC50” value [6] was 1.2 and the EC50 [10] was 1.7 µg/mL (≈ 3.8 µM). For the same molecule, the CC50 at 72 h [11] was 13.4 µg/mL (≈ 29.9 µM), the CC50 at 72 h [13] was 13 µg/mL (≈ 29 µM) and the “Ratio CC50/EC50” value [16] was 8.

With `CC(C)(C)c1nc2ccc(-c3ccsc3)cn2c1-c1cccc(-c2ccccc2)c1` the EC50 (Hepatitis C virus) was 42.5 µg/mL (≈ 104 µM), the “Ratio CC50/EC50” value [6] was greater than 2.4 and the EC50 [10] was 62.6 µg/mL (≈ 153 µM). For the same molecule, the CC50 at 72 h [11] was greater than 123 µg/mL, the CC50 at 72 h [13] was greater than 100 µg/mL and the “Ratio CC50/EC50” value [16] was greater than 1.6.

Source: ChEMBL document CHEMBL2390820, “3-Biphenylimidazo[1,2-a]pyridines or [1,2-b]pyridazines and analogues, novel Flaviviridae inhibitors” (Eur J Med Chem, 2013)
